According to ChEMBL document CHEMBL4725282, “Discovery of a Conformationally Constrained Oxazolidinone with Improved Safety and Efficacy Profiles for the Treatment of Multidrug-Resistant Tuberculosis” (J Med Chem, 2020):

How the values were obtained:
Cytochrome P450 2D6 = Cytochrome P450 2D6 (Homo sapiens, UniProt P10635); experiment: Inhibition of CYP2D6 in human liver microsomes after 20 mins by LC-MS/MS analysis; format: ADME
How it was run: (§1)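 Human liver microsomes (0.2 mg/mL) in phosphate buffer, 20 min incubation with compound at 0.1-50 μM alongside isoform-specific substrates and a positive control. Substrate remaining monitored by LC-MS/MS at each concentration; IC50 derived.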

[1] = Toxicity in female Sprague-Dawley rat assessed as change in mean corpuscular volume at 150 mg/kg/day, po administered for 4 weeks followed by 2 week recovery period (Rvb =56.1 +/- 0.8 fL); format: organism-based; conditions: in vivo, 672 h
[2] = Toxicity in male Sprague-Dawley rat assessed as ophthalmic changes at 50 to 450 mg/kg/day, po administered for 4 weeks followed by 2 week recovery period measured within 7 days of post recover period; format: organism-based; conditions: in vivo, 672 h, dose 50-450 mg/kg/day
[3] = Toxicity in male Sprague-Dawley rat assessed as change in mean corpuscular volume at 450 mg/kg/day, po administered for 4 weeks followed by 2 week recovery period (Rvb =57.5 +/- 2.0 fL); format: organism-based; conditions: in vivo, 672 h
[4] = Toxicity in female Sprague-Dawley rat assessed as change in lymphocyte level at 150 mg/kg/day, po administered for 4 weeks followed by 2 week recovery period (Rvb =76.9 +/- 4.6 %); format: organism-based; conditions: in vivo, 672 h
[5] = Half life in Sprague-Dawley rat hepatocytes at 2 uM by LC-MS/MS analysis; format: ADME, cell-based, Hepatocyte
How it was run: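 Hepatocytes (male CD-1 mouse, male SD rat, male beagle dog, male cynomolgus monkey, pooled human), final 1 μM compound and 1 million cells/mL, made by mixing 2 μM compound with 2 million cells/mL. Incubated at 37 °C in a CO2 incubator; sampled at 0, 15, 30, 60, 90 and 120 min. Quenched with methanol/ACN containing 0.1% formic acid. Parent remaining measured by LC-MS/MS.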

[6] = Toxicity in male Sprague-Dawley rat assessed as change in mean corpuscular hemoglobin at 150 mg/kg/day, po administered for 4 weeks followed by 2 week recovery period (Rvb =18.3 +/- 0.4 pg); format: organism-based; conditions: in vivo, 672 h
[7] = Toxicity in female Sprague-Dawley rat assessed as change in white blood cell count at 450 mg/kg/day, po administered for 4 weeks followed by 2 week recovery period (Rvb =3.61 +/- 0.75 10^9/L); format: organism-based; conditions: in vivo, 672 h
[8] = Toxicity in female Sprague-Dawley rat assessed as change in mean corpuscular volume at 450 mg/kg/day, po administered for 4 weeks followed by 2 week recovery period (Rvb =56.1 +/- 0.8 fL); format: organism-based; conditions: in vivo, 672 h
[9] = Toxicity in female Sprague-Dawley rat assessed as change in platelet count at 450 mg/kg/day, po administered for 4 weeks followed by 2 week recovery period (Rvb =1051 +/- 122 10^9/L); format: organism-based; conditions: in vivo, 672 h
[10] = Genotoxicity in CHO-WBL cells assessed as chromosome aberration at 20 to 150 ug/ml measured after 20 hrs in absence of S9 fraction by Giemsa staining based; format: toxicity, cell-based, Cricetulus griseus; conditions: chinese hamster, dose 20-150 µg/ml
How it was run: (§2)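 CHO-WBL cells in McCoy's 5A with 10% FBS, seeded 20-24 h before treatment. Compound in DMSO, with or without serum-free S-9 mix. Treatment either 3 h, then HBSS wash and 17 h further culture, or 20 h; harvest at 20 h from treatment start. Colcemid 0.1 μg/mL for the final 2 h, hypotonic KCl, methanol:acetic acid fixation, Giemsa stain. 300 metaphases per concentration (150 per duplicate flask) scored.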

[11] = Toxicity in female Sprague-Dawley rat assessed as mortality at 50 to 450 mg/kg/day, po administered for 4 weeks; format: organism-based; conditions: in vivo, 672 h, dose 50-450 mg/kg/day
How it was run: (§3)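 SD rats, 6-7 weeks old (96 in total), split into vehicle, 50, 150 and 450 mg/kg/day groups of 12 females and 12 males each, given oral doses once daily for 4 weeks, then 2 weeks of recovery. Mortality, body weight, food intake, eyes, urine and neuropsychic signs were observed. Organ and bone marrow histopathology was done on 8 rats per sex per group after the last dose and on the remaining 4 per sex after 14 days of recovery.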

[12] = Toxicity in female Sprague-Dawley rat assessed as effect on food consumption at 50 to 450 mg/kg/day, po administered for 4 weeks followed by 2 week recovery period measured at 1 week interval; format: organism-based; conditions: in vivo, 672 h, dose 50-450 mg/kg/day; how it was run: as §3
[13] = Toxicity in female Sprague-Dawley rat assessed as change in mean corpuscular hemoglobin at 50 mg/kg/day, po administered for 4 weeks followed by 2 week recovery period (Rvb =18.5 +/- 0.6 pg); format: organism-based; conditions: in vivo, 672 h
[14] = Toxicity in female Sprague-Dawley rat assessed as change in hemoglobin count at 450 mg/kg/day, po administered for 4 weeks followed by 2 week recovery period (Rvb =136 +/- 7 g/L); format: organism-based; conditions: in vivo, 672 h
[15] = Toxicity in female Sprague-Dawley rat assessed as change in hemoglobin count at 150 mg/kg/day, po administered for 4 weeks followed by 2 week recovery period (Rvb =136 +/- 7 g/L); format: organism-based; conditions: in vivo, 672 h
[16] = Toxicity in female Sprague-Dawley rat assessed as body weight loss at 50 to 450 mg/kg/day, po administered for 4 weeks followed by 2 week recovery period measured at 1 week interval; format: organism-based; conditions: in vivo, 672 h, dose 50-450 mg/kg/day
How it was run: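 SD rats, 6-7 weeks, 12 male and 12 female per group. Oral dosing once daily at 50, 150 or 450 mg/kg/day or vehicle for 4 weeks, then 2-week recovery. 8 per sex dissected after last dose, remaining 4 per sex after 14-day recovery. Body weight, urine, food intake and clinical signs monitored.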

Cytochrome P450 2C19 = Cytochrome P450 2C19 (Homo sapiens, UniProt P33261); experiment: Inhibition of CYP2C19 in human liver microsomes after 20 mins by LC-MS/MS analysis; format: ADME; how it was run: as §1
[17] = Genotoxicity in CHO-WBL cells assessed as chromosome aberration at 20 to 150 ug/ml incubated for 3 hrs followed by compound washout and measured after 17 hrs in presence of S9 fraction by Giemsa staining based; format: toxicity, subcellular, Cricetulus griseus; conditions: chinese hamster, s9, 3 h, dose 20-150 µg/ml; how it was run: as §2
[18] = Toxicity in female Sprague-Dawley rat assessed as change in red blood cell count at 50 mg/kg/day, po administered for 4 weeks followed by 2 week recovery period (Rvb =7.32 +/- 0.20 10^12/L); format: organism-based; conditions: in vivo, 672 h
[19] = Toxicity in female Sprague-Dawley rat assessed as change in mean platelet volume at 450 mg/kg/day, po administered for 4 weeks followed by 2 week recovery period (Rvb =7.1 +/- 0.5 fL); format: organism-based; conditions: in vivo, 672 h
[20] = Toxicity in male Sprague-Dawley rat assessed as mortality at 50 to 450 mg/kg/day, po administered for 4 weeks; format: organism-based; conditions: in vivo, 672 h, dose 50-450 mg/kg/day
[21] = Toxicity in male Sprague-Dawley rat assessed as body weight loss at 50 to 450 mg/kg/day, po administered for 4 weeks measured at 1 week interval; format: organism-based; conditions: in vivo, 672 h, dose 50-450 mg/kg/day; how it was run: as §3
[22] = Genotoxicity in CHO-WBL cells assessed as chromosome aberration at 90 to 397.1 ug/ml incubated for 3 hrs followed by compound washout and measured after 17 hrs in absence of S9 fraction by Giemsa staining based; format: toxicity, cell-based, Cricetulus griseus; conditions: chinese hamster, dose 90-397.1 µg/ml; how it was run: as §2
[23] = Genotoxicity in CHO-WBL cells assessed as chromosome aberration at 90 to 397.1 ug/ml measured after 20 hrs in presence of S9 fraction by Giemsa staining based; format: toxicity, subcellular, Cricetulus griseus; conditions: chinese hamster, s9, 20 h, dose 90-397.1 µg/ml; how it was run: as §2

Cytochrome P450 2D6, sequence (P10635 whole entry, canonical isoform): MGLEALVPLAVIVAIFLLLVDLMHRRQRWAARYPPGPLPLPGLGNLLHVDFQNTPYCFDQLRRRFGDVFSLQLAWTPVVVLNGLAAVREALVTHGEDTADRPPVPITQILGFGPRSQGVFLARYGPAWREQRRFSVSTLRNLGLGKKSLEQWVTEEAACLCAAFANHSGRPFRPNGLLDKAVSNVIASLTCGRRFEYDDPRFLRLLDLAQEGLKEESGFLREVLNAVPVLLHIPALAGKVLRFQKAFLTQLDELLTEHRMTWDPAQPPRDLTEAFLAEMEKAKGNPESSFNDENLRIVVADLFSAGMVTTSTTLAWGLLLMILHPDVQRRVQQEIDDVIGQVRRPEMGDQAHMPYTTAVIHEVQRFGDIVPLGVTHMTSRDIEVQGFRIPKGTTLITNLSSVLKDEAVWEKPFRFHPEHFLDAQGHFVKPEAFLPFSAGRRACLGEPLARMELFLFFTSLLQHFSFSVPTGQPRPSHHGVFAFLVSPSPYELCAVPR
Cytochrome P450 2C19, sequence (P33261 whole entry): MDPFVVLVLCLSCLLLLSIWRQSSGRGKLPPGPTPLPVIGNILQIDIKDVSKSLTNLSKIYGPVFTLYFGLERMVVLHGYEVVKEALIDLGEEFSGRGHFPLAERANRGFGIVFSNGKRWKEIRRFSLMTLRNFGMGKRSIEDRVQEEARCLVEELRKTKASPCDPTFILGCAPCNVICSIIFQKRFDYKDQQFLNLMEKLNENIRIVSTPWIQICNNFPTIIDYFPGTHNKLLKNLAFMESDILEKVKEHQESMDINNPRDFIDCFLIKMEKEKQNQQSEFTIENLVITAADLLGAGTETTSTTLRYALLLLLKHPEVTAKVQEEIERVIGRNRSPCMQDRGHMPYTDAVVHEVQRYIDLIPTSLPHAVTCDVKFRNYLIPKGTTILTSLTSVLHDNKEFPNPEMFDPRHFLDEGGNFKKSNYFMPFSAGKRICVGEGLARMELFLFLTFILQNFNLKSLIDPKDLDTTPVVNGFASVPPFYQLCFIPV

SMILES: CC(=O)NC[C@@H]1OC(=O)N2c3cc(F)c(N4CCSCC4)cc3OC[C@@H]12
- IC50 (Cytochrome P450 2D6): > 50 µM
- Activity [1]: 56.6 fL
- Activity [2]: Non-Toxic
- Activity [3]: 58.7 fL
- Activity [4]: 83%
- half-life at 2 µM [5]: 1.67 h
- Activity [6]: 18.5 pg
- Activity [7]: 2.82 10^9/L
- Activity [8]: 56.5 fL
- Activity [9]: 735 10^9/L
- Activity [10]: Non-Toxic
- Activity [11]: Non-Toxic
- Activity [12]: Non-Toxic
- Activity [13]: 18.5 pg
- Activity [14]: 122 g/L
- Activity [15]: 124 g/L
- Activity [16]: Non-Toxic
- IC50 (Cytochrome P450 2C19): 48.2 µM
- Activity [17]: Non-Toxic
- Activity [18]: 6.85 10^12/L
- Activity [19]: 7.5 fL
- Activity [20]: Non-Toxic
- Activity [21]: Non-Toxic

SMILES: CC(=O)NC[C@@H]1OC(=O)N2c3cc(F)c(N4CC[S+]([O-])CC4)cc3OC[C@@H]12
- Activity [22]: Non-Toxic
- Activity [23]: Non-Toxic
